Measurements published in publication PMC9539578 (Basic & Clinical Pharmacology & Toxicology, 2022).
Structures can show the parent of a compound that is named as a salt. Where a SMILES comes first, the peptide text is derived from it.

Key:
GPR15 receptor (Gi/o) = biological target: T1, GPR15 receptor (Gi/o) (Homo sapiens, UniProt P49685); test: HTRF Gi cAMP assay; type: cell-based
T1 sequence (P49685 1-360): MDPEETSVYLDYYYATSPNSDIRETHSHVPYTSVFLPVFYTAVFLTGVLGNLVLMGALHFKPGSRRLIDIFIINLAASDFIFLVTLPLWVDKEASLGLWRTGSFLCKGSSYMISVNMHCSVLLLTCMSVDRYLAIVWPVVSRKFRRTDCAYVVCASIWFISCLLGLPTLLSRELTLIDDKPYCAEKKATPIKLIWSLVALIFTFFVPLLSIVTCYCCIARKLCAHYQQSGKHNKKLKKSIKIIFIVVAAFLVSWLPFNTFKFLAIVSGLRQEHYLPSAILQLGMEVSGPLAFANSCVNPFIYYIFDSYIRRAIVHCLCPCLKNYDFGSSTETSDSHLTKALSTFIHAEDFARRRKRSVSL
How it was run: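 HEK293A cells stably expressing human GPR15 (G418-selected) were harvested non-enzymatically. Where stated, cells were pretreated 24 h with PTX 100 ng/ml. 4000 cells/well in HBSS/20 mM HEPES/1 mM CaCl2/1 mM MgCl2/100 μM IBMX, pH 7.4, were mixed with threefold-diluted peptide in ligand buffer containing 3 μM forskolin, 30 min at room temperature. HTRF cAMP detection ran 1 h in the dark. Standard-curve cAMP was normalized to forskolin and given a four-parameter EC50 fit; triplicates, 3–5 experiments.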

[1] = test system: muscarinic acetylcholine receptors; test: HTRF Gq IP1 assay, positive control; type: cell-based; conditions: endogenous receptors (mAChR1, mAChR3 and mAChR5) in HEK293A cells
How it was run: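 Carbachol, added at 2× final concentration in HBSS/20 mM HEPES/1 mM CaCl2/1 mM MgCl2/0.01% pluronic acid, pH 7.4, acted on 20 000 HEK293A-GPR15 cells/well with 30 mM LiCl for 30 min at 37 °C. HTRF IP1 detection ran 1 h in the dark at room temperature (665/615 nm). IP1 from a standard curve, buffer-corrected and normalized to the carbachol maximum; 3–5 experiments in triplicate.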

GPR15 receptor / Gi1 = GPR15 receptor / Gi1 (Homo sapiens, UniProt P49685); test: BRET G protein activation assay, Gi1; type: cell-based, human (GPR15); rat (Gi1)
How it was run: (§1)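 HEK293A cells transfected 20–24 h before assay with GPR15 (1.26 μg), Venus(155–239)-Gβ1, Venus(1–155)-Gγ2 and masGRK3ct-Nluc (0.21 μg each), and an optimized amount of the Gα DNA. Cells were given furimazine (1:250) for 3 min, then rising agonist concentrations. BRET ratio is 535/475 nm emission. Emax per concentration was buffer-corrected, normalized to the maximum, and fitted with a four-parameter model. 3–5 independent experiments, 2–3 replicates.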

GPR15 receptor / Gi2 = GPR15 receptor / Gi2 (Homo sapiens, UniProt P49685); test: BRET G protein activation assay, Gi2; type: cell-based, human (GPR15); rat (Gi2)
How it was run: as §1

GPR15 receptor / Gi3 = GPR15 receptor / Gi3 (Homo sapiens, UniProt P49685); test: BRET G protein activation assay, Gi3; type: cell-based, human (GPR15); rat (Gi3)
How it was run: as §1

GPR15 receptor / GoA = GPR15 receptor / GoA (Homo sapiens, UniProt P49685); test: BRET G protein activation assay, GoA; type: cell-based
How it was run: as §1

GPR15 receptor / GoB = GPR15 receptor / GoB (Homo sapiens, UniProt P49685); test: BRET G protein activation assay, GoB; type: cell-based
How it was run: as §1

β2‐adrenergic receptor = test: HTRF Gs cAMP assay, positive control; type: cell-based; conditions: endogenous receptor in HEK293A cells
How it was run: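 Run like the Gi cAMP assay without forskolin. HEK293A-GPR15 cells in HBSS/HEPES buffer with 100 μM IBMX, pH 7.4, were stimulated with isoproterenol via the endogenous β2-adrenergic receptor, 30 min at room temperature. HTRF cAMP detection ran 1 h in the dark (665/615 nm). cAMP from a standard curve, buffer-corrected and normalized to the isoproterenol maximum; 3–5 experiments in triplicate.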

[2] = biological target: T2, G protein-coupled receptor 15 (GPR15) (human) (UniProt P49685)
T2 sequence: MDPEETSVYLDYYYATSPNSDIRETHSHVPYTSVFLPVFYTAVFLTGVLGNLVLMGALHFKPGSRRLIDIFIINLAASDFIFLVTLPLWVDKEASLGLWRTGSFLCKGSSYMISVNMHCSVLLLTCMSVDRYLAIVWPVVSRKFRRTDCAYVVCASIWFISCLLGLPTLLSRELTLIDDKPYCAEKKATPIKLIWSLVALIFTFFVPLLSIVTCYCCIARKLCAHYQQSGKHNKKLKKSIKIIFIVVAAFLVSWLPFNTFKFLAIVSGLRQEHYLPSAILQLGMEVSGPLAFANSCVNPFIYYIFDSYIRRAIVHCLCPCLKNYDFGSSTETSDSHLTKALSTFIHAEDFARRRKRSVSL

GPR15 receptor / Gi3, sequence (P08753 2-354 partner limits assumed, one chain of several): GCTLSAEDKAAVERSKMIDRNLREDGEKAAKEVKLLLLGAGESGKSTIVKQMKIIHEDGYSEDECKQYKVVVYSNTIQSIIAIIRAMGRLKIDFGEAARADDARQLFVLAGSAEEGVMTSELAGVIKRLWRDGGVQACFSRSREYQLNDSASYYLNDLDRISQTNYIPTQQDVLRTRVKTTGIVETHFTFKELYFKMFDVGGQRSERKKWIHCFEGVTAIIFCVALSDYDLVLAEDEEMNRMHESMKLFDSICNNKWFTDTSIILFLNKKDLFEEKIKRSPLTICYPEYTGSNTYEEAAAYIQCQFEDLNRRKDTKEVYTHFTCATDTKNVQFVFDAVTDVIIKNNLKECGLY
GPR15 receptor / Gi3, sequence (P62873 2-340 partner limits assumed, one chain of several): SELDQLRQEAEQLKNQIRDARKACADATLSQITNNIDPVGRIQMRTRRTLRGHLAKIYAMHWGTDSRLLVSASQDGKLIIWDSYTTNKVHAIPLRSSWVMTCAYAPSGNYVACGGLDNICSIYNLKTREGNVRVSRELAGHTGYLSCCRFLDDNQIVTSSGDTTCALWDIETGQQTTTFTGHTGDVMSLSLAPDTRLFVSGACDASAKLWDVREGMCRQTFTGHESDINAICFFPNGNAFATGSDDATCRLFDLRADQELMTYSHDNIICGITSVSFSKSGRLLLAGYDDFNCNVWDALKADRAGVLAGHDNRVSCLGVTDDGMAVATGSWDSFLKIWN
GPR15 receptor / Gi3, sequence (P59768 2-68 partner limits assumed, one chain of several): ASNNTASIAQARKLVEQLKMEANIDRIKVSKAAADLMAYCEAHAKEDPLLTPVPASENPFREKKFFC
GPR15 receptor / GoB, sequence (P09471 2-354 isoform P09471-2 partner limits assumed, one chain of several): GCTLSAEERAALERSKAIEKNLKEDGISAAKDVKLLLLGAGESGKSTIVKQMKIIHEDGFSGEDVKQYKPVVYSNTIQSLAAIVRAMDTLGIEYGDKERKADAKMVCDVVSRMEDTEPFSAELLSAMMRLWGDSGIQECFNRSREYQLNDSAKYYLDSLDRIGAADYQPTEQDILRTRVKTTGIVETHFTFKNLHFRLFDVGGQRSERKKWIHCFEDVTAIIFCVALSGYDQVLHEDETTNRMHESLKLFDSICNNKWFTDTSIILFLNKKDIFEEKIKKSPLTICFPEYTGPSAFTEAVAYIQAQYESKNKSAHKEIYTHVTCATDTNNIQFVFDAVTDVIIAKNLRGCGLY
GPR15 receptor / GoB, sequence (P62873 2-340 partner limits assumed, one chain of several): as the sequence (P62873 2-340 partner limits assumed, one chain of several) above
GPR15 receptor / GoB, sequence (P59768 2-68 partner limits assumed, one chain of several): as the sequence (P59768 2-68 partner limits assumed, one chain of several) above
GPR15 receptor / GoA, sequence (P09471 2-354 partner limits assumed, one chain of several): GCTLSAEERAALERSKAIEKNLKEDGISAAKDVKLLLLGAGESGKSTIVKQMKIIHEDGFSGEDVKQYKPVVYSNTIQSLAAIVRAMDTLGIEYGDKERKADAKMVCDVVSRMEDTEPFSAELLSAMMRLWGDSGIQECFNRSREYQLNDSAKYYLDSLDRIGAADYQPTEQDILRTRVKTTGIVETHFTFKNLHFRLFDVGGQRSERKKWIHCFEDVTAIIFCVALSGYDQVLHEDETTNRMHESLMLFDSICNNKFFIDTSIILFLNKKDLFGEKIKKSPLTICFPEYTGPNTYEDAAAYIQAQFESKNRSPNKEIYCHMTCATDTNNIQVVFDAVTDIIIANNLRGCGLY
GPR15 receptor / GoA, sequence (P62873 2-340 partner limits assumed, one chain of several): as the sequence (P62873 2-340 partner limits assumed, one chain of several) above
GPR15 receptor / GoA, sequence (P59768 2-68 partner limits assumed, one chain of several): as the sequence (P59768 2-68 partner limits assumed, one chain of several) above
GPR15 receptor / Gi2, sequence (P04897 2-355 partner limits assumed, one chain of several): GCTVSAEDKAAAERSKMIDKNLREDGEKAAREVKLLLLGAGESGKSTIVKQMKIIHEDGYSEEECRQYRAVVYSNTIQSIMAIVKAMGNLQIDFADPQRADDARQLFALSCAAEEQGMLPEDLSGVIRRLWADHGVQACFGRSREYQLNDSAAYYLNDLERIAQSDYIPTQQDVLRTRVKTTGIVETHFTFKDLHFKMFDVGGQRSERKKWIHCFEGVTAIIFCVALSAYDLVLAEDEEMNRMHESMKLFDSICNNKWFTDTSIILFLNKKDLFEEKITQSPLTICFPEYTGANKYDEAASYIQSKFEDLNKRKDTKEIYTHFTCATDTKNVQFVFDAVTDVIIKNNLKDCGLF
GPR15 receptor / Gi2, sequence (P62873 2-340 partner limits assumed, one chain of several): as the sequence (P62873 2-340 partner limits assumed, one chain of several) above
GPR15 receptor / Gi2, sequence (P59768 2-68 partner limits assumed, one chain of several): as the sequence (P59768 2-68 partner limits assumed, one chain of several) above
GPR15 receptor / Gi1, sequence (P10824 2-354 partner limits assumed, one chain of several): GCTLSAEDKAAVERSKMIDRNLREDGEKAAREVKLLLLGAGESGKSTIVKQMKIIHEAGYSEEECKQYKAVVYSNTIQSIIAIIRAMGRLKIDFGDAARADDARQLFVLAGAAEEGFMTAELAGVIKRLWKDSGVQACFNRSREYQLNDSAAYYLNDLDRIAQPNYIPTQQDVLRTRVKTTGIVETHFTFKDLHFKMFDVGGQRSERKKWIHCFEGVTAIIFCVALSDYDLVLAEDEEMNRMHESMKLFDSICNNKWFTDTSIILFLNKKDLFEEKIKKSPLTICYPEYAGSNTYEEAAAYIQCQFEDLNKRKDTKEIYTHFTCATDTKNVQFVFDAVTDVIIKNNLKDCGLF
GPR15 receptor / Gi1, sequence (P62873 2-340 partner limits assumed, one chain of several): as the sequence (P62873 2-340 partner limits assumed, one chain of several) above
GPR15 receptor / Gi1, sequence (P59768 2-68 partner limits assumed, one chain of several): as the sequence (P59768 2-68 partner limits assumed, one chain of several) above

pertussis toxin [PTX] was tested, and the “inhibition of cAMP production in presence of PTX” value (GPR15 receptor (Gi/o); hGPR15-HEK293A, PTX 100 ng/ml for 24 h) was “inhibition could be eliminated”.

For `C[N+](C)(C)CCOC(N)=O` [carbachol, carbamoylcholine chloride], the IP1 level [1] was “robust IP1 level increase”.

Work on `CC(C)C[C@H](NC(=O)[C@H](C)NC(=O)CNC(=O)[C@@H]1CCCN1C(=O)[C@@H](NC(=O)[C@@H](NC(=O)[C@H](Cc1c[nH]c2ccccc12)NC(=O)[C@@H](N)CC(C)C)C(C)C)C(C)C)C(=O)N1CCC[C@H]1C(=O)N[C@@H](CCC(N)=O)C(=O)N[C@H](C(=O)O)C(C)C` [GPR15L(71–81)] (H-LWVVPGALPQV-OH) yielded an EC50 (GPR15 receptor / Gi1) of 724 nM, an EC50 (GPR15 receptor / Gi2) of 1700 nM and an EC50 (GPR15 receptor / Gi3) of 912 nM. The EC50 (GPR15 receptor / GoA) was 3020 nM, the EC50 (GPR15 receptor / GoB) was 2510 nM and the EC50 (GPR15 receptor (Gi/o)) was 407 nM.

In the case of `CC(C)NCC(O)c1ccc(O)c(O)c1` (stereo not drawn) [isoproterenol, isoproterenol bitartrate salt], the cAMP level (β2‐adrenergic receptor) is reported as “robust cAMP level increase”.

Molecule LWVVPGALPQV [human GPR15L(71–81) peptide] has a pEC50, BRET G protein activation assay, Gi1 [2] of 6.14, a pEC50, BRET G protein activation assay, Gi2 [2] of 5.77 and a pEC50, BRET G protein activation assay, Gi3 [2] of 6.04. For the same molecule, the pEC50, BRET G protein activation assay, GoA [2] was 5.52.

B1: human GPR15L(25–81) peptide (ligand)
peptide: KRRPAKAWSGRRTRLCCHRVPSPNSTNLKGHHVRLCKPCKLEPEPRLWVVPGALPQV
B1 showed a pEC50, BRET G protein activation assay, Gi1 [2] of 7.79, a pEC50, BRET G protein activation assay, Gi2 [2] of 7.14 and a pEC50, BRET G protein activation assay, Gi3 [2] of 7.69. The pEC50, BRET G protein activation assay, GoA [2] was 7.28 and the pEC50, BRET G protein activation assay, GoB [2] was 7.54.
